Reference: paper PMC11984575 (Neurobiology of Pain, 2025)
Entries after “also recorded” stand apart in the source; their conditions may differ.

What was measured:
[1] = system: humanized NaV1.8 rats; experiment: CFA-induced thermal hyperalgesia; assay type: in vivo, rat; conditions: one hour post dosing; for hind paw withdrawal latency vs vehicle (thermal hyperalgesia): 24 h after CFA
Method in brief: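 Male humanized NaV1.8 rats; baseline Hargreaves latency as mean of two trials, 20 s cutoff. CFA (50 μL, 1 mg/mL) given intraplantar into mid-plantar hind paw; latencies retested at 24 h. Rats then randomized to PO vehicle or test compound (1 or 10 mg/kg), or diclofenac 80 mg/kg ip. Latency read 1 h post-dose; blinded; n = 20/group; two-way ANOVA with Bonferroni; mean ± SD.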

[2] = system: rat NaV1.8 channels; conditions: cited from earlier work; for potency in rats: ref Gilchrist et al., 2024, Osteen et al., 2025
[3] = system: humanized NaV1.8 rats; experiment: Spinal nerve ligation; assay type: in vivo, rat; conditions: one-hour post-dosing
Method in brief: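 Male humanized NaV1.8 rats; baseline von Frey PWT (Up-Down, plantar) <9 g excluded. Under isoflurane, L6 transverse process removed; L5 spinal nerve tightly ligated and cut. After 1 week, PWT >6 g excluded. Day 1: PO vehicle (10 % Tween 80) or 10 mg/kg; after 4-day washout and reassessment, PO vehicle or 1 mg/kg. PWT read 1 h post-dose; blinded; mixed-effects model, Bonferroni; mean ± SD.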

[4] = molecular target: Chimera A: NaV1.5(1–770) – NaV1.8(719–751) – NaV1.5(804–2015) (Homo sapiens, UniProt Q14524+Q9Y5Y9); experiment: QPatch II sodium currents of chimeric NaV channel in FS-293 HEK cells; assay type: cell-based
Method in brief: (§1)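 Chimeric NaV1.5/NaV1.8 constructs electroporated into FS-293 HEK cells; currents recorded on QPatch II. External (mM): 150 NaCl, 5 KCl, 2 CaCl2, 1 MgCl2, 10 HEPES, 12 dextrose, pH 7.3 (NaOH), 330 Osm. Steps from −90 to +10 mV; IC50 by non-linear regression, bounds 0–1, Hill slope free.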

[5] = molecular target: human NaV1.1 (Homo sapiens, UniProt P35498); experiment: Automated patch clamp; assay type: cell-based
[6] = system: humanized NaV1.8 rats; experiment: Capsaicin nocifensive behavior; assay type: in vivo, rat
Method in brief: (§2)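 Male rats, humanized or wild-type Sprague-Dawley, acclimated to chamber twice beforehand and 15 min on test day. Test compound given PO 1 h before intradermal capsaicin (25 μL, 0.01 %, in ethanol/Tween80/saline 20:7:73) into left hind paw. Flinches counted over 5 min; blinded, randomized order. Wild-type: n = 10/group, Student's t-test. Humanized dose-response: per-animal % inhibition of vehicle mean fitted against unbound plasma level (tail-vein blood post-test) for in vivo IC50.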

[7] = molecular target: Chimera B: NaV1.8(1–718) – NaV1.5(771–803) – NaV1.8(752–1956) (Homo sapiens, UniProt Q14524+Q9Y5Y9); experiment: QPatch II sodium currents of chimeric NaV channel in FS-293 HEK cells; assay type: cell-based; conditions: VSDIIS3 of NaV1.5 in NaV1.8
Method in brief: as §1

[8] = Total plasma exposure in CFA and SNL studies; assay type: in vivo, rat; conditions: for Total plasma exposure: SNL study, approximately 1-hour post-dosing; for concentration at 4 h: rat, plasma, po
Method in brief: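 Tail-vein blood for total plasma levels after PO test compound (1 or 10 mg/kg): in CFA rats at 4 h post-dose, in SNL rats right after mechanical testing, about 1 h post-dose.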

[9] = molecular target: human NaV1.7 (Homo sapiens, UniProt Q15858); experiment: Automated patch clamp; assay type: cell-based
[10] = molecular target: human NaV1.2 (Homo sapiens, UniProt Q99250); experiment: Automated patch clamp; assay type: cell-based
[11] = molecular target: T1, human NaV1.8 (Homo sapiens, UniProt Q9Y5Y9); experiment: Automated patch clamp; assay type: cell-based; conditions: train of 10 pulses at 1 Hz vs first pulse
[12] = molecular target: T1, human NaV1.8; assay type: cell-based
[13] = molecular target: Chimera 2: NaV1.8(1–399) – NaV1.5(416–1199) – NaV1.8(1148–1956) (Homo sapiens, UniProt Q14524+Q9Y5Y9); experiment: QPatch II sodium currents of chimeric NaV channel in FS-293 HEK cells; assay type: cell-based; conditions: VSDII of NaV1.5 swapped into NaV1.8
Method in brief: as §1

[14] = molecular target: Chimera 1: NaV1.5(1–711) – NaV1.8(660–890) – NaV1.5(940–2015) (Homo sapiens, UniProt Q14524+Q9Y5Y9); experiment: as above; assay type: cell-based
Method in brief: as §1

[15] = molecular target: human NaV1.3 (Homo sapiens, UniProt Q9NY46); experiment: Automated patch clamp; assay type: cell-based
[16] = molecular target: human NaV1.4 (Homo sapiens, UniProt P35499); experiment: Automated patch clamp; assay type: cell-based; conditions: vs human NaV1.8
[17] = Rat plasma protein binding; assay type: in vitro ADME
[18] = molecular target: human NaV1.6 (Homo sapiens, UniProt Q9UQD0); experiment: Automated patch clamp; assay type: cell-based
[19] = system: wild-type Sprague-Dawley rats; experiment: Capsaicin nocifensive behavior; assay type: in vivo, rat; conditions: 10 mg/kg PO, 1 h before capsaicin
Method in brief: as §2

[20] = molecular target: human NaV1.9 (Homo sapiens, UniProt Q9UI33); experiment: Automated patch clamp; assay type: cell-based
[21] = system: all other recombinant human NaV channel isoforms; conditions: highest concentrations tested (30–34 uM); ref Vardigan et al., 2024; cited from earlier work
[22] = molecular target: rodent NaV1.8 channel (Rattus norvegicus, UniProt Q62968); assay type: cell-based
[23] = molecular target: human NaV1.5 (Homo sapiens, UniProt Q14524); experiment: Automated patch clamp; assay type: cell-based
[24] = system: rat SNL model; conditions: cited from earlier work
[25] = system: NaV1.8; conditions: blocks more current as stimulation rate increases; ref Payne et al., 2015; cited from earlier work

T1 sequence (Q9Y5Y9 whole entry): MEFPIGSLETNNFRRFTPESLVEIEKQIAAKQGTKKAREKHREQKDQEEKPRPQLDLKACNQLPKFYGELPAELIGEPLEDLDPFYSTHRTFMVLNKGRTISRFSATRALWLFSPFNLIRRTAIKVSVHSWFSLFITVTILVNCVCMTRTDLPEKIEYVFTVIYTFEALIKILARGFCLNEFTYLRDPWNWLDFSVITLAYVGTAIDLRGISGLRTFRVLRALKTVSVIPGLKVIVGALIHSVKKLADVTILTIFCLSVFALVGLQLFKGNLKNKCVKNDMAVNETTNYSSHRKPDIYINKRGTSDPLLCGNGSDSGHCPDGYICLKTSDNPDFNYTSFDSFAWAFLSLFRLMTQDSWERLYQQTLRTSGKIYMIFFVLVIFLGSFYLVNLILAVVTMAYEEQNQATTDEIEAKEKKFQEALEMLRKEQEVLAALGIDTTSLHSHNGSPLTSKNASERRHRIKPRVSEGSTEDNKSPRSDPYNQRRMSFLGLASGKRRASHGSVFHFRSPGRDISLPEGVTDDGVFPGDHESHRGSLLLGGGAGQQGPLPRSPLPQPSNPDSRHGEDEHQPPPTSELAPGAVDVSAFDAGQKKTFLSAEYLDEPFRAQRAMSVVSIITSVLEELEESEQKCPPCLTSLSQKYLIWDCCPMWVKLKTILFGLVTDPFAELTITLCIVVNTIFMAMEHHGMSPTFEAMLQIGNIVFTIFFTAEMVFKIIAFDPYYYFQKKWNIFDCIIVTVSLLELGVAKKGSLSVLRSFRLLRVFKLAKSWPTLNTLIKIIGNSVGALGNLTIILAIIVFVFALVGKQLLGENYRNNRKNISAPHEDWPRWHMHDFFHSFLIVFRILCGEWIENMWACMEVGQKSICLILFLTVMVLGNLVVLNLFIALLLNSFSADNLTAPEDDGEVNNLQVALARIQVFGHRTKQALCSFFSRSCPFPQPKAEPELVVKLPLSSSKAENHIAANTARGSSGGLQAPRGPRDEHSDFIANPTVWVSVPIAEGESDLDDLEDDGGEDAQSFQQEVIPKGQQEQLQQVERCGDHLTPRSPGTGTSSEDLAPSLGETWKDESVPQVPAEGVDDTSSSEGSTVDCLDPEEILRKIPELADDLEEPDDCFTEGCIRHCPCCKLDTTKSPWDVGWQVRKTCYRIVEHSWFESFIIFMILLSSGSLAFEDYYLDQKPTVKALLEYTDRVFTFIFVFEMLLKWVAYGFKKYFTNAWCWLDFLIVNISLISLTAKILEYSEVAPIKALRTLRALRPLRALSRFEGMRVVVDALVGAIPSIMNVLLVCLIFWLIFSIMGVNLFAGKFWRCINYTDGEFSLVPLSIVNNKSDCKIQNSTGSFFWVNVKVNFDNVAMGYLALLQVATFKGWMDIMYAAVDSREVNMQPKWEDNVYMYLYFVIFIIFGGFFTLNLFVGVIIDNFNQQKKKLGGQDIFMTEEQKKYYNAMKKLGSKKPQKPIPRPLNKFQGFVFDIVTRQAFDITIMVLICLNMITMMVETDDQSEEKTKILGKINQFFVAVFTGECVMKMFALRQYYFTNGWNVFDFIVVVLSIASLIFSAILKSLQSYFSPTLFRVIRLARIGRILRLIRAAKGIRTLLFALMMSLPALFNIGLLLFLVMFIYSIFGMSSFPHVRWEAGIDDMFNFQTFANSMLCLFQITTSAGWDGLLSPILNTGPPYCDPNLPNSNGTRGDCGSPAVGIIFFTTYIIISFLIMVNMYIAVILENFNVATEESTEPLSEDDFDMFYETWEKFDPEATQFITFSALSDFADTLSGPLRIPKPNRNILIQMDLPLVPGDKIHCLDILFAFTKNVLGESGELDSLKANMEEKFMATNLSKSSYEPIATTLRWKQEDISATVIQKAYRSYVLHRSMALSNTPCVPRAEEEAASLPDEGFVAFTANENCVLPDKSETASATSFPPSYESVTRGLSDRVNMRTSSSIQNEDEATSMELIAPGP
Chain of human NaV1.2 (Q99250 whole entry): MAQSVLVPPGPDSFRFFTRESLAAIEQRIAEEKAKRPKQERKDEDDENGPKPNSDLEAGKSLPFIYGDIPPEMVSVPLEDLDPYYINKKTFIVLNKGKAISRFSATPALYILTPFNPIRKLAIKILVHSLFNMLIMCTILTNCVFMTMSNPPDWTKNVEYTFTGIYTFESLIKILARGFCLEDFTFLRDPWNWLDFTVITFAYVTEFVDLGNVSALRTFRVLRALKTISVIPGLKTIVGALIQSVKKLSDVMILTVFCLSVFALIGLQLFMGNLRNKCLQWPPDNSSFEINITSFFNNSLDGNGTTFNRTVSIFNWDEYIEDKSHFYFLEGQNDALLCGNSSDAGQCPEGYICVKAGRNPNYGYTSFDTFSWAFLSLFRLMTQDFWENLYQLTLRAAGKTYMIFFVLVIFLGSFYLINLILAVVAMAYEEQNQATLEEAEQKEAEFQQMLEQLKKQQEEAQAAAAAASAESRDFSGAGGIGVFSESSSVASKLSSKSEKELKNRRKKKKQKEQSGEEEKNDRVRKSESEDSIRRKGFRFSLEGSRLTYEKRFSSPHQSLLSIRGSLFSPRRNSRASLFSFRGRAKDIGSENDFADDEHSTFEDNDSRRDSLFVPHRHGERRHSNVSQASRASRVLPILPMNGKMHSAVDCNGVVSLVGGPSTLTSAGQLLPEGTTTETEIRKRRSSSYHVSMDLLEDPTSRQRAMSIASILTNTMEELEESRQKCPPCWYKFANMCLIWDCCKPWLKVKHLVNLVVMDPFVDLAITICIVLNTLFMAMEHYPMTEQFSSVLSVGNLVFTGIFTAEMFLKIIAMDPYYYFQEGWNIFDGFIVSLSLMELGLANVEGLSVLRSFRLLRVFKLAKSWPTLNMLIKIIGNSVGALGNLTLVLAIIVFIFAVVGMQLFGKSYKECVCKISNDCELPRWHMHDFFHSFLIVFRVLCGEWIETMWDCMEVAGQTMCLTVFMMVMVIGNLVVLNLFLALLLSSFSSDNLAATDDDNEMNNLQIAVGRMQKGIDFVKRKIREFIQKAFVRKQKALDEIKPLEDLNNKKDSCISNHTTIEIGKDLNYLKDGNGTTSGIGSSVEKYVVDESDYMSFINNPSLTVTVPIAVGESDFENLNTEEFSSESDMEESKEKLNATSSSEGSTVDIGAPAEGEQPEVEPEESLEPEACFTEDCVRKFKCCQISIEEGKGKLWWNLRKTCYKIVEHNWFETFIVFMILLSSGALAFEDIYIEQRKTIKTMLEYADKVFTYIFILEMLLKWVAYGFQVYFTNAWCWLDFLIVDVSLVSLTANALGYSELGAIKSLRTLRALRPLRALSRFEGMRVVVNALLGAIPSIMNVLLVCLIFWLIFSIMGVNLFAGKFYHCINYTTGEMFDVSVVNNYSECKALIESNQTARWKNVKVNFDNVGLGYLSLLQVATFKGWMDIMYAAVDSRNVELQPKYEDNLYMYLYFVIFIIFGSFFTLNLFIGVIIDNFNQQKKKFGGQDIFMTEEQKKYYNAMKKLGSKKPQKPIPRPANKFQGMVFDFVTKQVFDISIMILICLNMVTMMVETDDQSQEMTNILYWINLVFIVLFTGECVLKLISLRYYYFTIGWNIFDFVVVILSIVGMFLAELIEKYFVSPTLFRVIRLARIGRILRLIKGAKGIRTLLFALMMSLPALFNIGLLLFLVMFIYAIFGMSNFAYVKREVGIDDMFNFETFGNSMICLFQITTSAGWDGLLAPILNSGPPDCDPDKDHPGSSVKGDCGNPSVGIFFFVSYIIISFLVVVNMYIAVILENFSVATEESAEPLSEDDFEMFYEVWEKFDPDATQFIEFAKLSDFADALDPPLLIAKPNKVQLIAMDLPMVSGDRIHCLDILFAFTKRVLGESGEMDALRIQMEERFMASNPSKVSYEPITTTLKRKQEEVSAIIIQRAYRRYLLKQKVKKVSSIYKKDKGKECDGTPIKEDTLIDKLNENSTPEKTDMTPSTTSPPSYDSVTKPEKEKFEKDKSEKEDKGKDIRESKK

In the case of `O=C(O)Cc1ccccc1Nc1c(Cl)cccc1Cl` [Diclofenac, reference compound], the “thermal hyperalgesia vs vehicle” value ([1]; 80 mg/kg intraperitoneal, positive control) is reported as “reversed thermal hyperalgesia”.

For `Cc1cc(F)ccc1Oc1ncc(C(F)(F)F)cc1C(=O)Nc1cccc([S@](C)(=N)=O)c1` [LTGO-33], the potency in rats [2] is listed as “reduced potency in rats”.

In the case of `Cc1ccc(C(=O)Nc2ccnc(S(N)(=O)=O)c2)c(N2CCCC(F)(F)CC2)n1` [MSD199, 2-(4,4-difluoroazepan-1-yl)-6-methyl-N-(2-sulfamoylpyridin-4-yl)-nicotinamide], the “paw withdrawal thresholds vs vehicle (mechanical allodynia)” value ([3]; 1 mg/kg PO) is reported as “no significant antiallodynic effects; also recorded: did not significantly alter paw withdrawal thresholds”, the “paw withdrawal thresholds vs vehicle (mechanical allodynia)” value ([3]; 10 mg/kg PO) is reported as “demonstrated significant antiallodynic effects; also recorded: significant reversal of mechanical allodynia” and the IC50 [4] is reported as 0.0086 µM. For the same compound, the IC50 [5] was over 33.6 µM, the “nocifensive responses vs vehicle, dose-response” value (“nocifensive responses vs vehicle” for short) ([6]; 1 mg/kg PO (Fig. 2C)) was “significantly lower than vehicle” and the “nocifensive responses vs vehicle” value ([6]; 3 mg/kg PO (Fig. 2C)) was “significantly lower than vehicle”. For the same compound, the “nocifensive responses vs vehicle” value ([6]; 10 mg/kg PO (Fig. 2C)) was “significantly lower than vehicle”, the “effect on capsaicin-induced nocifensive behavior” value ([6]; 10 mg/kg PO, 1 h before capsaicin (Fig. 2B), 10 mg/kg) was “significantly blocked” and the “potency, Chimera B” value [7] was “abolished the potency”. It also gave a Total plasma exposure ([8]; 1 mg/kg PO) of 73.06 ± 4.71 nM, a Total plasma exposure ([8]; 10 mg/kg PO) of 1117 ± 84.19 nM and a concentration at 4 h ([8]; 1 mg/kg) of 20.1 ± 5.1 nM. The concentration at 4 h ([8]; 10 mg/kg) was 199 ± 27.3 nM, the IC50 [9] was over 33.6 µM and the “hind paw withdrawal latency vs vehicle (thermal hyperalgesia)” value ([1]; 1 mg/kg PO) was “but not at 1 mg/kg, significantly increased”. The “hind paw withdrawal latency vs vehicle (thermal hyperalgesia)” value ([1]; 10 mg/kg PO) was “significantly increased”, the IC50 [10] was over 33.6 µM and the frequency dependency [11] was “does not display frequency dependency”. For the same compound, the IC50 [12] was 0.0056 µM, the “sodium current inhibition, Chimera 2” value [13] was “disruption of sodium current inhibition” and the IC50 [14] was 0.0011 µM. The IC50 [15] was over 33.6 µM, the “selectivity over recombinant human NaV1.4 channel” value [16] was about 2000 fold and the fraction unbound [17] was 0.15. For the same compound, the IC50 [18] was over 33.6 µM, the “effect on capsaicin-induced nocifensive behavior” value [19] was “had no effect; also recorded: no observable impact” and the IC50 [20] was over 33 µM. The “inhibition of all other recombinant human NaV channel isoforms” value [21] was “no inhibition”, the IC50 [22] was 4.83 µM and the IC50 [23] was over 33.6 µM.

In the case of `COc1cc(NC(=O)c2ccc(-c3ccc(Cl)cc3)o2)cc(OC)c1` [Molecule A-803467], the “potency in wildtype rodents” value ([2]; ref Jarvis et al., 2007) is listed as “exhibited reduced potency in wildtype rodents” and the SNL-induced mechanical allodynia ([24]; rodents, ref Jarvis et al., 2007) is listed as “demonstrated reversal of SNL-induced mechanical allodynia”.

For `CNC(=O)c1ccc(-c2cc(Cl)cc(Cl)c2Cl)c(N)n1` [PF-01247324], the frequency dependency [25] is given as “demonstrates frequency dependency” and the “neuropathic pain in rat SNL model” value ([24]; rat, ref Payne et al., 2015) is given as “reversed neuropathic pain in the rat SNL model”.

In the case of `COc1c([C@H]2[C@H](C(=O)Nc3ccnc(C(N)=O)c3)O[C@@](C)(C(F)(F)F)[C@H]2C)ccc(F)c1F` [VX-548], the potency in rats [2] is given as “reduced potency in rats”.
